# Measured values published in article PMC5292677 (Leukemia, 2016).
# System: patients with myelofibrosis
# Assay: Phase I safety: drug-related adverse events, DLTs, tolerability
# Format: in vivo, human
# In short: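 Design was 3+3 dose escalation of oral test compound QD (75–400 mg) or BID (100–400 mg) in 28-day cycles. AEs were graded by CTCAE v4.0 with causality, alongside labs, ECGs, vital signs and physical exams. A DLT was grade 4 cytopenia, other grade 3/4 hematologic toxicity, or grade 3/4 non-hematologic toxicity, excluding manageable GI events. The population was all patients dosed ≥1 time.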
compound,measurement,setting,value
C[C@H](Nc1cc(-c2cnn(C)c2)cc(Nc2cnccn2)n1)c1ccc(F)cc1 [NS-018],"Drug-related anemia, all grades",75 mg QD (n=3),0 n (%)
same,"Drug-related diarrhea, all grade",75 mg QD (n=3),0 n (%)
same,"Drug-related dizziness, all grade",75 mg QD (n=3),0 n (%)
same,"Drug-related esophageal reflux, all grade",75 mg QD (n=3),0 n (%)
same,"Drug-related headache, all grade",75 mg QD (n=3),0 n (%)
same,"Drug-related nausea, all grade",75 mg QD (n=3),0 n (%)
same,"Drug-related paresthesia, all grade",75 mg QD (n=3),0 n (%)
same,"Drug-related thrombocytopenia, Grade 1/2",75 mg QD (n=3),0 n (%)
same,"Drug-related thrombocytopenia, Grade 3",75 mg QD (n=3),0 n (%)
same,"Drug-related thrombocytopenia, Grade 4",75 mg QD (n=3),1 (33) n (%)
same,"Drug-related thrombocytopenia, all grades",75 mg QD (n=3),1 (33) n (%)
same,"Drug-related vomiting, all grade",75 mg QD (n=3),0 n (%)
same,"Drug-related weight increased, all grade",75 mg QD (n=3),0 n (%)
same,"Drug-related anemia, all grades",100 mg BID (n=5),0 n (%)
same,"Drug-related diarrhea, all grade",100 mg BID (n=5),0 n (%)
same,"Drug-related dizziness, all grade",100 mg BID (n=5),0 n (%)
same,"Drug-related esophageal reflux, all grade",100 mg BID (n=5),0 n (%)
same,"Drug-related headache, all grade",100 mg BID (n=5),0 n (%)
same,"Drug-related nausea, all grade",100 mg BID (n=5),0 n (%)
same,"Drug-related paresthesia, all grade",100 mg BID (n=5),0 n (%)
same,"Drug-related thrombocytopenia, Grade 1/2",100 mg BID (n=5),0 n (%)
same,"Drug-related thrombocytopenia, Grade 3",100 mg BID (n=5),1 (20) n (%)
same,"Drug-related thrombocytopenia, Grade 4",100 mg BID (n=5),0 n (%)
same,"Drug-related thrombocytopenia, all grades",100 mg BID (n=5),1 (20) n (%)
same,"Drug-related vomiting, all grade",100 mg BID (n=5),0 n (%)
same,"Drug-related weight increased, all grade",100 mg BID (n=5),0 n (%)
same,"Drug-related anemia, all grades",125 mg QD (n=4),0 n (%)
same,"Drug-related diarrhea, all grade",125 mg QD (n=4),0 n (%)
same,"Drug-related dizziness, all grade",125 mg QD (n=4),0 n (%)
same,"Drug-related esophageal reflux, all grade",125 mg QD (n=4),0 n (%)
same,"Drug-related headache, all grade",125 mg QD (n=4),0 n (%)
same,"Drug-related nausea, all grade",125 mg QD (n=4),0 n (%)
same,"Drug-related paresthesia, all grade",125 mg QD (n=4),0 n (%)
same,"Drug-related thrombocytopenia, all grades",125 mg QD (n=4),0 n (%)
same,"Drug-related vomiting, all grade",125 mg QD (n=4),0 n (%)
same,"Drug-related weight increased, all grade",125 mg QD (n=4),0 n (%)
same,"Drug-related anemia, all grades",200 mg BID (n=12),0 n (%)
same,"Drug-related diarrhea, all grade",200 mg BID (n=12),2 (17) n (%)
same,"Drug-related diarrhea, grade 3 or 4",200 mg BID (n=12),0 n (%)
same,"Drug-related dizziness, all grade",200 mg BID (n=12),1 (8) n (%)
same,"Drug-related dizziness, grade 3 or 4",200 mg BID (n=12),0 n (%)
same,"Drug-related esophageal reflux, all grade",200 mg BID (n=12),0 n (%)
same,"Drug-related headache, all grade",200 mg BID (n=12),0 n (%)
same,"Drug-related nausea, all grade",200 mg BID (n=12),1 (8) n (%)
same,"Drug-related nausea, grade 3 or 4",200 mg BID (n=12),0 n (%)
same,"Drug-related paresthesia, all grade",200 mg BID (n=12),0 n (%)
same,"Drug-related thrombocytopenia, Grade 1/2",200 mg BID (n=12),1 (8) n (%)
same,"Drug-related thrombocytopenia, all grades",200 mg BID (n=12),1 (8) n (%)
same,"Drug-related vomiting, all grade",200 mg BID (n=12),0 n (%)
same,"Drug-related weight increased, all grade",200 mg BID (n=12),0 n (%)
same,"Drug-related anemia, Grade 1/2",200 mg QD (n=9),1 (11) n (%)
same,"Drug-related anemia, all grades",200 mg QD (n=9),1 (11) n (%)
same,"Drug-related diarrhea, all grade",200 mg QD (n=9),2 (22) n (%)
same,"Drug-related diarrhea, grade 3 or 4",200 mg QD (n=9),0 n (%)
same,"Drug-related dizziness, all grade",200 mg QD (n=9),0 n (%)
same,"Drug-related esophageal reflux, all grade",200 mg QD (n=9),0 n (%)
same,"Drug-related headache, all grade",200 mg QD (n=9),0 n (%)
same,"Drug-related nausea, all grade",200 mg QD (n=9),1 (11) n (%)
same,"Drug-related nausea, grade 3 or 4",200 mg QD (n=9),0 n (%)
same,"Drug-related paresthesia, all grade",200 mg QD (n=9),0 n (%)
same,"Drug-related thrombocytopenia, all grades",200 mg QD (n=9),0 n (%)
same,"Drug-related vomiting, all grade",200 mg QD (n=9),2 (22) n (%)
same,"Drug-related vomiting, grade 3 or 4",200 mg QD (n=9),0 n (%)
same,"Drug-related weight increased, all grade",200 mg QD (n=9),2 (22) n (%)
same,"Drug-related weight increased, grade 3 or 4",200 mg QD (n=9),0 n (%)
same,"Drug-related anemia, Grade 1/2",250 mg BID (n=8),1 (13) n (%)
same,"Drug-related anemia, Grade 3",250 mg BID (n=8),0 n (%)
same,"Drug-related anemia, Grade 4",250 mg BID (n=8),0 n (%)
same,"Drug-related anemia, all grades",250 mg BID (n=8),1 (13) n (%)
same,"Drug-related diarrhea, all grade",250 mg BID (n=8),0 n (%)
same,"Drug-related dizziness, all grade",250 mg BID (n=8),1 (13)/1 (13) n (%)
same,"Drug-related dizziness, grade 3 or 4",250 mg BID (n=8),1 (13)/1 (13) n (%)
same,"Drug-related esophageal reflux, all grade",250 mg BID (n=8),1 (13) n (%)
same,"Drug-related esophageal reflux, grade 3 or 4",250 mg BID (n=8),0 n (%)
same,"Drug-related headache, all grade",250 mg BID (n=8),0 n (%)
same,"Drug-related nausea, all grade",250 mg BID (n=8),2 (25) n (%)
same,"Drug-related nausea, grade 3 or 4",250 mg BID (n=8),1 (13) n (%)
same,"Drug-related paresthesia, all grade",250 mg BID (n=8),0 n (%)
same,"Drug-related thrombocytopenia, Grade 1/2",250 mg BID (n=8),2 (25) n (%)
same,"Drug-related thrombocytopenia, Grade 3",250 mg BID (n=8),0 n (%)
same,"Drug-related thrombocytopenia, Grade 4",250 mg BID (n=8),1 (13) n (%)
same,"Drug-related thrombocytopenia, all grades",250 mg BID (n=8),3 (38) n (%)
same,"Drug-related vomiting, all grade",250 mg BID (n=8),0 n (%)
same,"Drug-related weight increased, all grade",250 mg BID (n=8),0 n (%)
same,DLT: grade 3 QT prolongation,250 mg BID cohort,1 patient
same,Patients who discontinued owing to AEs (beyond DLT),300 mg BID,3 patients
same,Rate of discontinuations owing to AEs,300 mg BID,38%
same,"Drug-related anemia, Grade 1/2",300 mg BID (n=12),1 (8) n (%)
same,"Drug-related anemia, Grade 3",300 mg BID (n=12),2 (17) n (%)
same,"Drug-related anemia, Grade 4",300 mg BID (n=12),0 n (%)
same,"Drug-related anemia, all grades",300 mg BID (n=12),3 (25) n (%)
same,"Drug-related diarrhea, all grade",300 mg BID (n=12),1 (8) n (%)
same,"Drug-related diarrhea, grade 3 or 4",300 mg BID (n=12),0 n (%)
same,"Drug-related dizziness, all grade",300 mg BID (n=12),3 (25) n (%)
same,"Drug-related dizziness, grade 3 or 4",300 mg BID (n=12),0 n (%)
same,"Drug-related esophageal reflux, all grade",300 mg BID (n=12),1 (8) n (%)
same,"Drug-related esophageal reflux, grade 3 or 4",300 mg BID (n=12),0 n (%)
same,"Drug-related headache, all grade",300 mg BID (n=12),0 n (%)
same,"Drug-related nausea, all grade",300 mg BID (n=12),4 (33) n (%)
same,"Drug-related nausea, grade 3 or 4",300 mg BID (n=12),0 n (%)
same,"Drug-related paresthesia, all grade",300 mg BID (n=12),2 (17) n (%)
same,"Drug-related paresthesia, grade 3 or 4",300 mg BID (n=12),1 (8) n (%)
same,"Drug-related thrombocytopenia, Grade 1/2",300 mg BID (n=12),3 (25) n (%)
same,"Drug-related thrombocytopenia, Grade 3",300 mg BID (n=12),1 (8) n (%)
same,"Drug-related thrombocytopenia, Grade 4",300 mg BID (n=12),0 n (%)
same,"Drug-related thrombocytopenia, all grades",300 mg BID (n=12),4 (33) n (%)
same,"Drug-related vomiting, all grade",300 mg BID (n=12),0 n (%)
same,"Drug-related weight increased, all grade",300 mg BID (n=12),1 (8) n (%)
same,"Drug-related weight increased, grade 3 or 4",300 mg BID (n=12),0 n (%)
